# Test results from ChEMBL document CHEMBL4152391, “Bile Acid Oligomers and Their Combination with Antibiotics To Combat Bacterial Infections” (J Med Chem, 2018).
# The source made the active and inactive calls. No cut-off for these calls is given here.
# Tests used:
# Staphylococcus aureus [1] = assay: Antibacterial activity against methicillin/ciprofloxacin-resistant Staphylococcus aureus ATCC 2673 clinical isolate at 5 to 100 ug after 18 hrs by agar disk-diffusion method; type: functional
# How it was run: (§1)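 CLSI agar disk diffusion: 5 to 100 µg compound loaded on 6 mm sterile paper disks, dried, placed on Mueller Hinton agar lawned with McFarland 0.5 bacterial suspension; cefotaxime positive and DMSO solvent controls run alongside; 18 h at 37 °C, inhibition zone diameter read to nearest whole mm.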
# Staphylococcus aureus [2] = assay: Antibacterial activity against methicillin/ciprofloxacin/chloramphenicol-resistant Staphylococcus aureus ATCC 1704 clinical isolate after 18 hrs by broth microdilution method; type: functional, organism-based; conditions: ATCC 1704, 18 h
# How it was run: (§2)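 Broth microdilution per CLSI for water-insoluble agents: twofold serial dilutions made in DMSO at 100x final, diluted in Mueller Hinton broth to 1% final DMSO; 5x10^5 cfu/mL bacteria exposed 18 h at 37 °C with positive, growth and sterility controls. MIC = lowest concentration giving complete growth inhibition (turbidity and XTT reduction); IC50 from OD600 dose-response inflection point.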
# Staphylococcus aureus [3] = assay: Antibacterial activity against methicillin/ciprofloxacin-resistant Staphylococcus aureus ATCC 2673 clinical isolate after 18 hrs by broth microdilution method; type: functional, organism-based; conditions: ATCC 2673, 18 h; how it was run: as §2
# HEK293 = assay: Cytotoxicity against HEK293 cells assessed as decrease in cell viability at 1 to 200 uM after 24 hrs by Alamar Blue assay; type: cell-based; conditions: human, hek293, 24 h
# How it was run: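 HEK293 cells in DMEM HG, 10% FBS, 1% pen-strep, 37 °C 5% CO2, passage under 30, used at 80% confluency; seeded 1×10^4/well, after 24 h washed and treated 24 h with 1–200 µM in complete medium; alamar blue (0.15 mg/mL) added for 4 h, absorbance 570 and 600 nm; viability relative to untreated cells as 100%.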
# Pseudomonas aeruginosa = assay: Antibacterial activity against Pseudomonas aeruginosa at 5 to 100 ug after 18 hrs by agar disk-diffusion method; type: functional, organism-based
# How it was run: (§3)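 Agar disk diffusion per CLSI: compound loaded on sterile 6 mm paper disks, dried, placed on Mueller Hinton agar lawned with bacteria at McFarland 0.5; cefotaxime positive and DMSO solvent controls; 37 °C for 18 h; zone of inhibition diameter measured to nearest whole mm.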
# Staphylococcus aureus [4] = assay: Potentiation of vancomycin-induced antibacterial activity against Staphylococcus aureus ATCC 29213 assessed as decrease in […] at 2 ug/ml after 18 hrs by checkerboard microdilution method relative to control; type: functional
# How it was run: (§4)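 Checkerboard microdilution: 5x10^5 cfu/mL bacteria exposed to twofold serial dilutions of compound and antibiotic, alone and combined (0.03–32 µg/mL), 18 h at 37 °C. ΣFIC: ≤0.5 synergy; >0.5–1 additive; >1–4 indifferent; >4 antagonism.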
# Staphylococcus aureus [5] = assay: Antibacterial activity against Staphylococcus aureus ATCC 29213 assessed as disruption of cell membrane at 0.5 times MIC after 18 hrs by scanning electron microscopic method; type: functional, organism-based
# How it was run: (§5)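 Bacterial suspension (5x10^5 cfu/mL) exposed to compound at 0.5x and 1x MIC for 18 h at 37 °C alongside untreated control; centrifuged 10,000 rpm 10 min, pellets washed twice in normal saline, then processed for scanning electron microscopy.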
# Staphylococcus aureus [6] = assay: Potentiation of ciprofloxacin-induced antibacterial activity against Staphylococcus aureus ATCC 29213 assessed as decrease in […] at 2 ug/ml after 18 hrs by checkerboard microdilution method relative to control; type: functional; how it was run: as §4
# Staphylococcus aureus [7] = assay: Potentiation of cefotaxime-induced antibacterial activity against Staphylococcus aureus ATCC 29213 assessed as decrease in cefotaxime MIC at 2 ug/ml after 18 hrs by checkerboard microdilution method relative to control; type: functional; how it was run: as §4
# Staphylococcus aureus [8] = assay: Antibacterial activity against Staphylococcus aureus ATCC 29213 after 18 hrs by broth microdilution method; type: functional, organism-based; conditions: ATCC 29213, 18 h; how it was run: as §2
# Staphylococcus aureus [9] = assay: Potentiation of amikacin-induced antibacterial activity against Staphylococcus aureus ATCC 29213 assessed as decrease in […] at 2 ug/ml after 18 hrs by checkerboard microdilution method relative to control; type: functional; how it was run: as §4
# Staphylococcus aureus [10] = assay: Antibacterial activity against Staphylococcus aureus ATCC 29213 assessed as shriveling at 0.5 times MIC after 18 hrs by scanning electron microscopic method; type: functional, organism-based; how it was run: as §5
# Staphylococcus aureus [11] = assay: Potentiation of vancomycin-induced antibacterial activity against Staphylococcus aureus ATCC 29213 assessed as FICI index at 2 ug/ml after 18 hrs by checkerboard microdilution method relative to control; type: functional; how it was run: as §4
# Staphylococcus aureus [12] = assay: Antibiofilm activity against Staphylococcus aureus ATCC 29213 after 18 hrs by XTT-menadione assay; type: functional
# How it was run: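 Biofilms grown 24 h at 37 °C from suspension at OD600 0.1 in tryptic soy broth with 1% glucose, washed twice with saline, exposed 18 h at 37 °C to twofold serial dilutions; growth and sterility controls. Read by XTT (0.5 mg/mL)–menadione (10 µM) in MHB, 1 h dark at 37 °C, absorbance 450 nm; MBIC50 and MBIC100 = 50% and 100% inhibition.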
# Staphylococcus aureus [13] = assay: Antibacterial activity against Staphylococcus aureus ATCC 29213 assessed as bleb formation at 0.5 times MIC after 18 hrs by scanning electron microscopic method; type: functional, organism-based; how it was run: as §5
# Staphylococcus aureus [14] = assay: Potentiation of cefotaxime-induced antibacterial activity against Staphylococcus aureus ATCC 29213 assessed as FICI index at 2 ug/ml after 18 hrs by checkerboard microdilution method relative to control; type: functional; how it was run: as §4
# Staphylococcus aureus [15] = assay: Antibacterial activity against Staphylococcus aureus ATCC 29213 at 30 ug after 18 hrs by agar disk-diffusion method; type: functional; conditions: ATCC 29213, 18 h, read-out: DIZ; how it was run: as §3
# Candida albicans = assay: Antifungal activity against Candida albicans ATCC 90028 at 30 ug after 24 hrs by agar disk-diffusion method; type: functional; conditions: ATCC 90028, 24 h, read-out: DIZ
# How it was run: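 Candida disk diffusion on MHA with 2% glucose and 0.5 µg/mL methylene blue, following CLSI antifungal guidance; paper disks loaded with compound; incubated 37 °C for 24 h; zone of inhibition diameter read.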
# Escherichia coli = assay: Antibacterial activity against Escherichia coli ATCC 25922 at 5 to 100 ug after 18 hrs by agar disk-diffusion method; type: functional, organism-based; how it was run: as §3
# Staphylococcus aureus [16] = assay: Potentiation of ciprofloxacin-induced antibacterial activity against Staphylococcus aureus ATCC 29213 assessed as FICI index at 2 ug/ml after 18 hrs by checkerboard microdilution method relative to control; type: functional; how it was run: as §4
# Staphylococcus aureus [17] = assay: Antibacterial activity against methicillin/ciprofloxacin/chloramphenicol-resistant Staphylococcus aureus ATCC 1704 clinical isolate at 5 to 100 ug after 18 hrs by agar disk-diffusion method; type: functional; how it was run: as §1
# Staphylococcus aureus [18] = assay: Potentiation of amikacin-induced antibacterial activity against Staphylococcus aureus ATCC 29213 assessed as FICI index at 2 ug/ml after 18 hrs by checkerboard microdilution method relative to control; type: functional; how it was run: as §4
smiles,measurement,setting,value
C[C@H](CCC(=O)NCCNCCNC(=O)CC[C@@H](C)[C@H]1CC[C@H]2[C@@H]3[C@H](O)C[C@@H]4C[C@H](O)CC[C@]4(C)[C@H]3C[C@H](O)[C@]12C)[C@H]1CC[C@H]2[C@@H]3[C@H](O)C[C@@H]4C[C@H](O)CC[C@]4(C)[C@H]3C[C@H](O)[C@]12C,diameter of the inhibition zone (DIZ),Staphylococcus aureus [1],13 mm
same,IC50,Staphylococcus aureus [2],4.36 µg/mL
same,MIC,Staphylococcus aureus [2],8 µg/mL
same,IC50,Staphylococcus aureus [3],2.18 µg/mL
same,MIC,Staphylococcus aureus [3],4 µg/mL
same,Activity,HEK293,Non-Toxic
same,Activity,Pseudomonas aeruginosa,inactive
same,fold change (FC),Staphylococcus aureus [4],2
same,Activity,Staphylococcus aureus [5],Active
same,fold change (FC),Staphylococcus aureus [6],17
same,fold change (FC),Staphylococcus aureus [7],33
same,IC50,Staphylococcus aureus [8],2.87 µg/mL
same,MIC,Staphylococcus aureus [8],4 µg/mL
same,fold change (FC),Staphylococcus aureus [9],67
same,Activity,Staphylococcus aureus [10],Active
same,fractional inhibitory concentration index (FICI),Staphylococcus aureus [11],1
same,MBIC100,Staphylococcus aureus [12],32 µg/mL
same,Activity,Staphylococcus aureus [13],Active
same,fractional inhibitory concentration index (FICI),Staphylococcus aureus [14],0.53
same,zone of inhibition at 30 µg/disc,Staphylococcus aureus [15],14 mm
same,zone of inhibition at 30 µg/disc,Candida albicans,10 mm
same,Activity,Escherichia coli,inactive
same,fractional inhibitory concentration index (FICI),Staphylococcus aureus [16],0.56
same,diameter of the inhibition zone (DIZ),Staphylococcus aureus [17],13 mm
same,fractional inhibitory concentration index (FICI),Staphylococcus aureus [18],0.51
